Laboratory results published in ChEMBL document CHEMBL4689842, “EUbOPEN Chemogenomics Library wave 1” (2021).

Tested on: HEK-293T
Experiment: Multiplex assay against HEK293T;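 as to Population Tubulin-Different-Phenotype (%): share of the cells with healthy nuclei that show this phenotype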
Format: toxicity, cell-based
Conditions: human
Outline: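 At seeding, live cells were stained with Hoechst33342, BioTracker Green Microtubule Cytoskeleton Dye, MitoTracker Red and Annexin V Alexa Fluor 680. After compound addition they were imaged on a CQ1 microscope at 37°C and 5% CO2, and CellPathfinder machine-learning gating sorted them into Hoechst high-intensity objects or normal cells, with normal cells further split into healthy, pyknosed or fragmented nuclei and pyknosed cells into mitotic or apoptotic. Tubulin, mitochondrial-mass and membrane-permeability phenotypes are given as per cents of cells with healthy nuclei.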

[1] = 12 h, 1 µM, compound concentration 1 uM, replicate 1
[2] = 12 h, 1 µM, compound concentration 1 uM, replicate 2
[3] = 12 h, 10 µM, compound concentration 10 uM, replicate 1
[4] = 12 h, 10 µM, compound concentration 10 uM, replicate 2
[5] = 24 h, 1 µM, compound concentration 1 uM, replicate 1
[6] = 24 h, 1 µM, compound concentration 1 uM, replicate 2
[7] = 24 h, 10 µM, compound concentration 10 uM, replicate 1
[8] = 24 h, 10 µM, compound concentration 10 uM, replicate 2
[9] = 48 h, 1 µM, compound concentration 1 uM, replicate 1
[10] = 48 h, 1 µM, compound concentration 1 uM, replicate 2
[11] = 48 h, 10 µM, compound concentration 10 uM, replicate 1
[12] = 48 h, 10 µM, compound concentration 10 uM, replicate 2

## CCc1ccc(OCc2ccccc2C(=O)Nc2ccc3nc(C)cc(N)c3c2)cc1.Cl
[1]
  Population Apoptotic (%): 84%
  Population Fragmented Nuclei (%): 28%
  Population Healthy Nuclei (%): 7%
  Population Hoechst High Intensity Objects (%): 18%
  Population Membrane Permeable-Phenotype (%): 33%
  Population Mitochondria Different-Phenotype (%): 100%
  Population Mitotic Cells (%): 15%
  Population Normal (%): 81%
  Population Pyknosed Nuclei (%): 64%
  Population Tubulin-Different-Phenotype (%): 66%
  Total Cell Count: 156
[2]
  Population Apoptotic (%): 73%
  Population Fragmented Nuclei (%): 8%
  Population Healthy Nuclei (%): 12%
  Population Hoechst High Intensity Objects (%): 14%
  Population Membrane Permeable-Phenotype (%): 0%
  Population Mitochondria Different-Phenotype (%): 93%
  Population Mitotic Cells (%): 26%
  Population Normal (%): 85%
  Population Pyknosed Nuclei (%): 79%
  Population Tubulin-Different-Phenotype (%): 73%
  Total Cell Count: 146
[3]
  Population Apoptotic (%): 50%
  Population Fragmented Nuclei (%): 19%
  Population Healthy Nuclei (%): 0%
  Population Hoechst High Intensity Objects (%): 24%
  Population Membrane Permeable-Phenotype (%): 0%
  Population Mitochondria Different-Phenotype (%): 0%
  Population Mitotic Cells (%): 50%
  Population Normal (%): 75%
  Population Pyknosed Nuclei (%): 80%
  Population Tubulin-Different-Phenotype (%): 0%
  Total Cell Count: 144
[4]
  Population Apoptotic (%): 62%
  Population Fragmented Nuclei (%): 18%
  Population Healthy Nuclei (%): 30%
  Population Hoechst High Intensity Objects (%): 35%
  Population Membrane Permeable-Phenotype (%): 11%
  Population Mitochondria Different-Phenotype (%): 8%
  Population Mitotic Cells (%): 37%
  Population Normal (%): 64%
  Population Pyknosed Nuclei (%): 51%
  Population Tubulin-Different-Phenotype (%): 41%
  Total Cell Count: 175
[5]
  Population Apoptotic (%): 85%
  Population Fragmented Nuclei (%): 18%
  Population Hoechst High Intensity Objects (%): 19%
  Population Mitochondria Different-Phenotype (%): 90%
  Population Mitotic Cells (%): 14%
  Population Normal (%): 80%
  Population Pyknosed Nuclei (%): 72%
  Population Tubulin-Different-Phenotype (%): 81%
  Total Cell Count: 152
[6]
  Population Apoptotic (%): 80%
  Population Fragmented Nuclei (%): 10%
  Population Healthy Nuclei (%): 9%
  Population Hoechst High Intensity Objects (%): 15%
  Population Membrane Permeable-Phenotype (%): 0%
  Population Mitochondria Different-Phenotype (%): 100%
  Population Mitotic Cells (%): 20%
  Population Normal (%): 84%
  Population Pyknosed Nuclei (%): 79%
  Population Tubulin-Different-Phenotype (%): 100%
  Total Cell Count: 141
[7]
  Population Apoptotic (%): 44%
  Population Fragmented Nuclei (%): 20%
  Population Healthy Nuclei (%): 0%
  Population Hoechst High Intensity Objects (%): 22%
  Population Membrane Permeable-Phenotype (%): 0%
  Population Mitochondria Different-Phenotype (%): 100%
  Population Mitotic Cells (%): 55%
  Population Normal (%): 77%
  Population Pyknosed Nuclei (%): 79%
  Total Cell Count: 135
[8]
  Population Apoptotic (%): 42%
  Population Fragmented Nuclei (%): 28%
  Population Healthy Nuclei (%): 21%
  Population Hoechst High Intensity Objects (%): 26%
  Population Membrane Permeable-Phenotype (%): 18%
  Population Mitochondria Different-Phenotype (%): 18%
  Population Mitotic Cells (%): 57%
  Population Normal (%): 73%
  Population Pyknosed Nuclei (%): 50%
  Population Tubulin-Different-Phenotype (%): 100%
  Total Cell Count: 103
[9]
  Population Apoptotic (%): 85%
  Population Fragmented Nuclei (%): 26%
  Population Healthy Nuclei (%): 2%
  Population Hoechst High Intensity Objects (%): 22%
  Population Mitochondria Different-Phenotype (%): 66%
  Population Mitotic Cells (%): 14%
  Population Normal (%): 77%
  Population Pyknosed Nuclei (%): 70%
  Population Tubulin-Different-Phenotype (%): 66%
  Total Cell Count: 155
[10]
  Population Apoptotic (%): 92%
  Population Fragmented Nuclei (%): 14%
  Population Healthy Nuclei (%): 11%
  Population Hoechst High Intensity Objects (%): 11%
  Population Membrane Permeable-Phenotype (%): 0%
  Population Mitochondria Different-Phenotype (%): 84%
  Population Mitotic Cells (%): 7%
  Population Normal (%): 88%
  Population Pyknosed Nuclei (%): 73%
  Population Tubulin-Different-Phenotype (%): 84%
  Total Cell Count: 124
[11]
  Population Apoptotic (%): 49%
  Population Fragmented Nuclei (%): 20%
  Population Healthy Nuclei (%): 0%
  Population Hoechst High Intensity Objects (%): 22%
  Population Membrane Permeable-Phenotype (%): 0%
  Population Mitochondria Different-Phenotype (%): 0%
  Population Mitotic Cells (%): 50%
  Population Normal (%): 77%
  Population Pyknosed Nuclei (%): 79%
  Population Tubulin-Different-Phenotype (%): 0%
  Total Cell Count: 132
[12]
  Population Apoptotic (%): 33%
  Population Fragmented Nuclei (%): 31%
  Population Healthy Nuclei (%): 50%
  Population Hoechst High Intensity Objects (%): 40%
  Population Membrane Permeable-Phenotype (%): 13%
  Population Mitochondria Different-Phenotype (%): 28%
  Population Mitotic Cells (%): 66%
  Population Normal (%): 59%
  Population Pyknosed Nuclei (%): 17%
  Population Tubulin-Different-Phenotype (%): 64%
  Total Cell Count: 176
